This is an account of results in ChEMBL document CHEMBL1122860, “Stereoselectivity of muscarinic receptors in vivo and in vitro for oxotremorine analogues. N-[4-(tertiary amino)-2-butynyl]-5-methyl-2-pyrrolidones” (J Med Chem, 1985).

The source made the active and inactive calls. No cut-off for these calls is given here.

A word on the LD50: it is the dose at which mortality reaches 50%. Read a low LD50 as greater toxicity.

The nature of series [1]: Acute toxicity in mice. In kind it is organism-based. The conditions noted are these: mouse, in vivo. Put shortly:
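Mice given compound intravenously; LD50 determined by the up and down method for small samples. Mortality counted at 15 min.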

Series [2] is described as follows: Tested for its effect on contraction of frog rectus abdominis muscle, expressed as equipotent molar ratio relative to carbamylcholine. The series is classed as functional. Put shortly:
(§1)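 Rana pipiens rectus abdominis held at 20 °C in aerated Clark-Ringer solution, pH 7.4. Each drug concentration applied for 5 min. Equipotent molar ratio relative to carbachol determined in three-point assays.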

The species entered for series [3] is Mus musculus. In words: Tested for tremorolytic activity in mice, expressed as dose required to double the dose of oxotremorine inducing a predetermined (grade 2) tremor intensity. The series is classed as functional. Put shortly:
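Antagonist given i.p. to groups of six or more mice at four linearly spaced doses including zero, 15 min before i.v. oxotremorine (log dose series, 0.1 log spacing). Median oxotremorine dose evoking grade 2 tremor estimated by Dixon up-and-down method, tremor scored visually over first 5 min. The antagonist dose doubling that median dose was found by linear regression.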

Series [4] is filed under the species Mus musculus. In words: Tested for mydriatic activity in mice, expressed as the dose required to cause half-maximal pupillary dilation. The series is classed as functional.
In series [5] the target is T1, Muscarinic acetylcholine receptor (Homo sapiens) (UniProt P20309+P08173+P11229+P08172+P08912). The conditions noted are these: Cavia porcellus; Ileum.
Series [6] concerns the target T1, Muscarinic acetylcholine receptor (Homo sapiens). The note with it: Cavia porcellus; Ileum. This is another data set of the same source.
Series [7] has the same target. In words: Tested for agonist activity at muscarinic receptor in guinea pig ileum, expressed as equipotent molar ratio relative to carbamylcholine. The series is classed as functional, tissue-based. The note with it: Cavia porcellus.
The species entered for series [8] is Cavia porcellus. As to the kind of experiment: Percent occupancy for 50% response calculated from (100 x ED50)/(KA+ED50). In kind it is functional. Put shortly:
(§2)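 Isolated guinea pig ileum. Control agonist dose-response curves were run, then tissue treated with propylbenzilylcholine mustard 2×10⁻⁸ M for 15–20 min, cutting maximal response by 20–80%. Double-reciprocal plots of equieffective agonist concentrations before and after treatment gave K_A (Furchgott method). Relative efficacy was derived from K_A and ED50; occupancy for 50% response was taken as 100ED50/(K_A + ED50).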

The species named for series [9] is Cavia porcellus. As to the kind of experiment: Relative efficacy calculated from KA and ED50 values. The series is classed as functional. Put shortly:
as §2

The subject of a further series is frog. As to the kind of experiment: Tested for its effect on contraction of frog rectus abdominis muscle, expressed as equipotent molar ratio relative to carbamylcholine; Inactive. In kind it is functional, tissue-based. Summed up:
as §1

For series [10], the target named is T1, Muscarinic acetylcholine receptor (Homo sapiens). As to the kind of experiment: Tested for agonist activity at Muscarinic acetylcholine receptor in guinea pig ileum. In kind it is functional, tissue-based. The note with it: Cavia porcellus, target entry is the homologue from another species.

In series [1], `C[C@@H]1CCC(=O)N1CC#CCN1CCCC1` displayed an LD50 of 45 µmol/kg. The EPMR in [2] is 141. Moreover, the ED50 in the series listed under Mus musculus [3] turned out to be 0.19 µmol/kg; in the series filed under Mus musculus [4] it was 4.8 µmol/kg.
`CN1[C@@H]2CC[C@H]1C[C@@H](OC(=O)C(CO)c1ccccc1)C2` (stereo partly drawn) [ATROPINE] registered an ED50 in the series filed under Mus musculus [3] of 0.86 µmol/kg.
The same measure, in the same setting: under `C[C@H](C#CCN1CCCC1)N1CCCC1=O` stands 0.26 µmol/kg.
Take `CC1CCC(=O)N1CC#CCN1CCCC1` (racemic): the EPMR in series [2] turned out to be 116. In addition, the ED50 in the series filed under Mus musculus [3] came to 0.4 µmol/kg; in the series listed under Mus musculus [4] it was 9 µmol/kg.
In turn, `O=C1CCCN1CC#CCN1CCCC1` [OXOTREMORINE] had a KA in series [5] of 0.68. In series [1], this compound gave an LD50 of 6.7 µmol/kg. Further, the ED50 in series [6] stood at 0.026 µM l-1. In addition, the results for the EPMR in [7] and in [2] were 0.42 and 49, respectively. Besides, in the series filed under Cavia porcellus [8], the Occupancy is on record as 3.5%. The Relative efficacy in the series listed under Cavia porcellus [9] is on record as 1.
As for `CN(C)CC#CCN1CCCC1=O`, the KA in series [5] came out at 22.9 µM l-1. Moreover, in the series listed under Cavia porcellus [8], the Occupancy is recorded as 0.55%. In addition, in the series filed under Cavia porcellus [9], the Relative efficacy is on record as 6.51.
As for `C[C@@H]1CCC(=O)N1CC#CCN(C)C`, the 50% lethal dose (LD50) in [1] was 426 µmol/kg. In addition, the EPMR in series [7] came to 4.6. Moreover, in the series on frog, the EPMR entry is “inactive”. Also, in the series filed under Cavia porcellus [8], the Occupancy is given as 11%. The compound further registered an ED50 in the series filed under Mus musculus [3] of 2.4 µmol/kg. Further, in series [10], the ED50 came out at 0.29 µM l-1 and the KA came to 2.34. Also, the Relative efficacy in the series filed under Cavia porcellus [9] was 0.29.
In the series listed under Mus musculus [3], `C[C@@H](C#CCN1CCCC1)N1CCCC1=O` displayed an ED50 of 20 µmol/kg.
In [1], `C[C@H]1CCC(=O)N1CC#CCN1CCCC1` registered a median lethal dose (LD50) of 40 µmol/kg. Moreover, the EPMR in series [2] turned out to be 132. Besides, the ED50 in the series filed under Mus musculus [3] stood at 4.2 µmol/kg; in the series filed under Mus musculus [4], 66 µmol/kg.
As for `C[C@H]1CCC(=O)N1CC#CCN(C)C`, the LD50 in [1] is 183 µmol/kg. The EPMR in [7] turned out to be 73.9. Also, the EPMR entry with frog is “inactive”. Further, the ED50 in the series filed under Mus musculus [3] was determined as 50 µmol/kg; in series [10] it was 4.6 µM l-1.
In the case of `C[C@@H]1CCC(=O)N1CC#CC[N+](C)(C)C.[I-]`, the LD50 in series [1] was 8.9 µmol/kg. For the same compound, the values for the EPMR in [7] and in [2] were 1.2 and 10, respectively. In [10], this compound came in with an ED50 of 0.076.
Consider `CC1CCC(=O)N1CC#CCN(C)C` (racemic), for which the EPMR in series [7] came to 8.8. In addition, the ED50 in the series filed under Mus musculus [3] worked out at 5.5 µmol/kg; in [10], 0.55 µM l-1.
For the compound `C[C@H]1CCC(=O)N1CC#CC[N+](C)(C)C.[I-]`, the LD50 in [1] worked out at 3.5 µmol/kg. In addition, the EPMR in series [7] was determined as 20; in [2], 8.8. Also, the ED50 in series [10] turned out to be 1.3.
